These results are taken from ChEMBL document CHEMBL1155317, “Design and optimisation of potent gp120-CD4 inhibitors” (Bioorg Med Chem Lett, 2009).

One may read the IC50 as the concentration that inhibits the measured activity by half. Usually half-life stands for how long it takes for the measured level to halve. A high value points to slow loss. What is called bioavailability is the share of a dose that reaches the circulation, judged against a reference dose that is usually intravenous. A low value points to poor availability.

Data set [1] has as its system Human immunodeficiency virus 1. The experiment in a line: Antiviral activity against Human immunodeficiency virus 1 NL4-3 infected HeLaP4 cells after 5 days by beta-galactosidase reporter assay. It counts as functional, organism-based. To be noted: Human immunodeficiency virus 1, NL4-3, HeLaP4, 120 h. In outline:
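HeLa-P4 cells were premixed with NL4-3 virus and added at 10^5 cells/mL to wells containing diluted compound. Plates were incubated for 5 days at 37 °C in humidified 5% CO₂. Infection was quantified with a β-galactosidase reporter assay.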
(In general: A reporter such as luciferase makes a cellular process visible.)

Data set [2] in a line: Inhibition of HIV1 NL4-3 gp160 assessed as inhibition of interaction between gp120 and host CD4 receptor by cell-cell fusion assay. Further details: species or system Human immunodeficiency virus 1.
Data set [3] is described as follows: Fraction of compound absorbed in rat at 1 mg/kg, iv and 1 mg/kg, po. It counts as ADME, organism-based. To be noted: in vivo, read-out: Fabs.
Data set [4] relates to Rattus norvegicus. The data set is described as follows: Unbound volume of distribution in rat at 1 mg/kg, iv and 1 mg/kg, po. It counts as ADME, organism-based. To be noted: in vivo.
Data set [5] is described as follows: Half life in rat at 1 mg/kg, iv and 1 mg/kg, po. To be noted: in vivo. It counts as ADME, organism-based.
Data set [6] can be described thus: Bioavailability in rat at 1 mg/kg. To be noted: in vivo. It counts as ADME, organism-based.
The nature of data set [7]: Clearance in rat at 1 mg/kg, iv and 1 mg/kg, po. Type of data set: ADME, organism-based. To be noted: in vivo.
Data set [8] has as its system Rattus norvegicus. The data set is described as follows: Unbound clearance in rat at 1 mg/kg, iv and 1 mg/kg, po. Type of data set: ADME, organism-based. To be noted: in vivo.

Each structure is given as a SMILES string. Where only a bound is given, the exact number is not on record here.

With `CC(Oc1cccc2ccccc12)C(=O)N1CCN(C(=O)c2ccccc2)C[C@H]1C` (some centres undefined), the half-inhibitory concentration (IC50) in data set [1] worked out at 1070 nM; in data set [2], 123 nM.
Taken in the same sequence, the figures for `Cc1n[nH]c2cccc(OC(C)C(=O)N3CCN(C(=O)c4ccccc4)C[C@H]3C)c12` (some centres undefined) were 36 nM and 16 nM.
On to `CC(Oc1cncc2ccccc12)C(=O)N1CCN(C(=O)c2ccccc2)C[C@H]1C` (some centres undefined), for which, in data set [2], the IC50 turned out to be 9370 nM.
For `CNc1ccc2c(O[C@@H](C)C(=O)N3CCN(C(=O)c4ccccc4)C[C@H]3C)cccc2n1`, the Fa in data set [3] is 60%. This molecule also gave a Vdu in data set [4] of 10.5 L/kg. Also, the IC50 amounted to 13 nM in data set [1] and 5 nM in data set [2]. In addition, the half-life in data set [5] is 54 min. The same molecule returned a bioavailability in data set [6] of 42%. This molecule also yielded a clearance in data set [7] of 27 mL/min/kg. This molecule also gave a CL free in data set [8] of 129 mL/min/kg.
As to `CNC(=O)c1cc(OC)c(O[C@@H](C)C(=O)N2CCN(c3nccc4ncccc34)C[C@H]2C)cn1`, the values for the IC50 in data set [1] and in data set [2] were 126 nM and 29 nM, respectively.
Consider `CNC(=O)c1cc(OC)c(O[C@@H](C)C(=O)N2CCN(c3n[nH]c4ccccc34)C[C@H]2C)cn1`, for which the IC50 in data set [1] was determined as 979 nM; in data set [2], 42 nM.
Regarding `CNC(=O)c1cc(OC)c(O[C@@H](C)C(=O)N2CCN(c3nccc4[nH]cnc34)C[C@H]2C)cn1`, the IC50 in data set [1] came to 7 nM; in data set [2], 24 nM.
With `CC(Oc1cccc2cccnc12)C(=O)N1CCN(C(=O)c2ccccc2)C[C@H]1C` (some centres undefined), the values for the IC50 in data set [1] and in data set [2] were 449 nM and 433 nM, respectively.
Taken in the same sequence, the figures for `CNC(=O)c1cc(OC)c(O[C@@H](C)C(=O)N2CCN(c3nccc4[nH]ccc34)C[C@H]2C)cn1` were more than 1000 nM and 29 nM.
On to `Cc1nn(C)c2cccc(OC(C)C(=O)N3CCN(C(=O)c4ccccc4)C[C@H]3C)c12` (some centres undefined), for which the IC50 in data set [1] amounted to 79 nM; in data set [2], 15 nM.
Taken in the same sequence, the figures for `CNC(=O)c1nccc2c(O[C@@H](C)C(=O)N3CCN(C(=O)c4ccccc4)C[C@H]3C)ccc(F)c12` were 20 nM and 31 nM.
For `CNC(=O)c1ccc2c(O[C@@H](C)C(=O)N3CCN(C(=O)c4ccccc4)C[C@H]3C)cccc2n1` the same measures were more than 4000 nM and 78 nM.
Consider `CNC(=O)c1ccc(O[C@@H](C)C(=O)N2CCN(C(=O)c3ccccc3)C[C@H]2C)c2ccncc12`, for which the IC50 in data set [2] was determined as 21200 nM.
The same measure, in the same setting: for `Cc1nc2c(OC(C)C(=O)N3CCN(C(=O)c4ccccc4)C[C@H]3C)cccc2[nH]1` (some centres undefined) the value was 834 nM; for `CNC(=O)c1cc(OC)c(O[C@@H](C)C(=O)N2CCN(c3ncnc4[nH]cnc34)C[C@H]2C)cn1`, 296 nM.
`CNC(=O)c1cc(OC)c(O[C@@H](C)C(=O)N2CCN(c3ncccn3)C[C@H]2C)cn1`: the IC50 came to 1620 nM in data set [1] and 71 nM in data set [2].
